Test results as given in ChEMBL document CHEMBL4828723, “Synthesis and Biological Evaluation of Falcarinol-Type Analogues as Potential Calcium Channel Blockers” (J Nat Prod, 2021).
Active and inactive are the calls of the source. No cut-off for these calls is given here.

Experiments:
[1] = system: PC-12; test: Neuroprotective activity against NaN3-induced cell injury in rat PC12 cells assessed as cell survival rate at 5 uM measured after 24 hrs by CCK-8 assay (reference value: 49.9 to 52%); assay type: functional; settings: read-out: Survival
[2] = system: PC-12; test: Neuroprotective activity against NaN3-induced cell injury in rat PC12 cells assessed as cell survival rate at 10 uM measured after 24 hrs by CCK-8 assay (reference value: 49.9 to 52%); assay type: functional; settings: read-out: Survival
[3] = system: PC-12; test: Neuroprotective activity against NaN3-induced cell injury in rat PC12 cells assessed as cell survival rate at 20 uM measured after 24 hrs by CCK-8 assay (reference value: 49.9 to 52%); assay type: functional; settings: read-out: Survival
[4] = system: PC-12; test: Neuroprotective activity against NaN3-induced cell injury in rat PC12 cells assessed as cell survival rate at 40 uM measured after 24 hrs by CCK-8 assay (reference value: 49.9 to 52%); assay type: functional; settings: read-out: Survival
[5] = system: PC-12; test: Neuroprotective activity against NaN3-induced cell injury in rat PC12 cells assessed as cell survival rate at 80 uM measured after 24 hrs by CCK-8 assay (reference value: 49.9 to 52%); assay type: functional; settings: read-out: Survival
[6] = system: PC-12; test: Neuroprotective activity against NaN3-induced cell injury in rat PC12 cells assessed as cell survival rate at 100 uM measured after 24 hrs by CCK-8 assay (reference value: 49.9 to 52%); assay type: functional; settings: read-out: Survival
[7] = system: PC-12; test: Neuroprotective activity against NaN3-induced cell injury in rat PC12 cells assessed as cell survival rate at 5 uM measured after 24 hrs by CCK-8 assay (reference value: 50%); assay type: functional; settings: read-out: Survival
[8] = system: PC-12; test: Neuroprotective activity against NaN3-induced cell injury in rat PC12 cells assessed as cell survival rate at 10 uM measured after 24 hrs by CCK-8 assay (reference value: 50%); assay type: functional; settings: read-out: Survival
[9] = system: PC-12; test: Neuroprotective activity in rat PC12 cells assessed as prevention of NaN3-induced apoptosis at 5 to 10 uM measured after 24 hrs by Hoechst staining based assay; assay type: functional, cell-based; settings: dose 5-10 µM
In short: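 PC12 cells plated at about 1 × 10⁵ per well and cultured overnight. Pretreated 1 h with 5, 10 or 20 μM compound, then NaN₃ for 24 h in glucose-free, serum-free RPMI 1640 after two washes in glucose-free EBSS pH 7.5. Cells fixed 30 min in methanol, stained with Hoechst 33258 for 10 min at 37 °C in the dark, and scored for nuclear morphology by fluorescence microscopy (ex 350/em 461 nm).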

[10] = system: PC-12; test: Neuroprotective activity in rat PC12 cells assessed as reduction in NaN3-induced LDH release at 5 to 10 uM measured by LDH release assay (reference value: 411.84 to 416.67 U/L); assay type: functional; settings: dose 5-10 µM
[11] = system: PC-12; test: Neuroprotective activity in rat PC12 cells assessed as reduction in NaN3-induced MDA release at 5 uM measured (reference value: 253 nmol/mL); assay type: functional
[12] = system: PC-12; test: Neuroprotective activity in rat PC12 cells assessed as prevention of NaN3-induced decrease in SOD release at 5 to 20 uM measured (reference value: 54 U/mg of protein); assay type: functional; settings: dose 5-20 µM
[13] = system: PC-12; test: Neuroprotective activity against NaN3-induced cell injury in rat PC12 cells assessed as cell survival rate at 20 uM measured after 24 hrs by CCK-8 assay (reference value: 50%); assay type: functional; settings: read-out: Survival
[14] = system: PC-12; test: Neuroprotective activity against NaN3-induced cell injury in rat PC12 cells assessed as cell survival rate at 40 uM measured after 24 hrs by CCK-8 assay (reference value: 50%); assay type: functional; settings: read-out: Survival
[15] = biological target: T1, Cav1.2 (L-type calcium channel alpha1c/beta2a/alpha2delta1) (Homo sapiens, UniProt P54289+Q08289+Q13936); test: Inhibition of human alpha1c/beta2a/alpha2delta1 Cav1.2 expressed in HEK293 cells assessed as time course of inhibition of membrane potential measured after washout with external solution at 10 uM by manual patch clamp technique; assay type: cell-based
In short: (§1)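 HEK-293 cells stably expressing hCav1.2 (α1C/β2a/α2δ1), induced with tetracycline 1 μg/mL for 24 h. Perforated whole-cell manual patch clamp (amphotericin B 250 μg/mL in pipette; Cs-methanesulfonate internal, pH 7.2) at 24 °C. Holding potential −90 mV, 1000 ms prepulse inactivating 20% of channels, then a 50 ms step to 0 mV, repeated every 15 s. I_Ca-L followed over time, then washout with external solution. Final ethanol/DMSO ≤1.00%.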

[16] = biological target: T1, Cav1.2 (L-type calcium channel alpha1c/beta2a/alpha2delta1); test: Inhibition of human alpha1c/beta2a/alpha2delta1 Cav1.2 expressed in HEK293 cells assessed as time course of inhibition of membrane potential measured after washout with external solution at 30 uM by manual patch clamp technique; assay type: cell-based; in short: as §1
[17] = biological target: T1, Cav1.2 (L-type calcium channel alpha1c/beta2a/alpha2delta1); test: Inhibition of human alpha1c/beta2a/alpha2delta1 Cav1.2 expressed in HEK293 cells assessed as time course of inhibition of membrane potential measured after washout with external solution at 100 uM by manual patch clamp technique; assay type: cell-based; in short: as §1
[18] = biological target: L-type calcium channel alpha-1c/beta-2/alpha2delta-1 (Homo sapiens, UniProt P54289+Q08289+Q13936); test: Inhibition of human alpha1c/beta2a/alpha2delta1 Cav1.2 expressed in HEK293 cells assessed as time course of inhibition of membrane potential measured after washout with external solution by manual patch clamp technique; assay type: cell-based; in short: as §1
[19] = system: PC-12; test: Neurotrophic activity in rat PC12 cells assessed as cell survival rate at 1 uM measured after 24 hrs by CCK-8 assay (reference value: 50%); settings: PC-12, 24 h
[20] = system: PC-12; test: Neuroprotective activity against NaN3-induced cell injury in rat PC-12 cells assessed as cell survival rate at 2 to 8 uM measured after 24 hrs by CCK-8 assay (reference value: 50%); assay type: functional; settings: dose 2-8 µM
[21] = system: PC-12; test: Neuroprotective activity in rat PC12 cells assessed as reduction in NaN3-induced LDH release at 4 uM measured by LDH release assay (reference value: 411.84 to 416.67 U/L); assay type: functional
In short: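 PC12 injury model: glucose-free, serum-free RPMI 1640. Pretreatment 4 μM, 1 h before NaN3, then 24 h with NaN3. Cells disrupted by ultrasonication and centrifuged at 10 000 rpm for 10 min at 4 °C. Supernatant LDH measured with a commercial kit, in U/L. n = 3 independent experiments.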

[22] = biological target: L-type calcium channel alpha-1c/beta-2/alpha2delta-1 (Homo sapiens, UniProt P54289+Q13936+Q08289); test: Irreversible inhibition of human alpha1c/beta2a/alpha2delta1 Cav1.2 expressed in HEK293 cells assessed as decrease in membrane potential measured after washout with external solution at 100 uM by manual patch clamp technique; assay type: cell-based; settings: hek293, 100 µM; in short: as §1

T1 sequence (P54289 25-956 limits assumed): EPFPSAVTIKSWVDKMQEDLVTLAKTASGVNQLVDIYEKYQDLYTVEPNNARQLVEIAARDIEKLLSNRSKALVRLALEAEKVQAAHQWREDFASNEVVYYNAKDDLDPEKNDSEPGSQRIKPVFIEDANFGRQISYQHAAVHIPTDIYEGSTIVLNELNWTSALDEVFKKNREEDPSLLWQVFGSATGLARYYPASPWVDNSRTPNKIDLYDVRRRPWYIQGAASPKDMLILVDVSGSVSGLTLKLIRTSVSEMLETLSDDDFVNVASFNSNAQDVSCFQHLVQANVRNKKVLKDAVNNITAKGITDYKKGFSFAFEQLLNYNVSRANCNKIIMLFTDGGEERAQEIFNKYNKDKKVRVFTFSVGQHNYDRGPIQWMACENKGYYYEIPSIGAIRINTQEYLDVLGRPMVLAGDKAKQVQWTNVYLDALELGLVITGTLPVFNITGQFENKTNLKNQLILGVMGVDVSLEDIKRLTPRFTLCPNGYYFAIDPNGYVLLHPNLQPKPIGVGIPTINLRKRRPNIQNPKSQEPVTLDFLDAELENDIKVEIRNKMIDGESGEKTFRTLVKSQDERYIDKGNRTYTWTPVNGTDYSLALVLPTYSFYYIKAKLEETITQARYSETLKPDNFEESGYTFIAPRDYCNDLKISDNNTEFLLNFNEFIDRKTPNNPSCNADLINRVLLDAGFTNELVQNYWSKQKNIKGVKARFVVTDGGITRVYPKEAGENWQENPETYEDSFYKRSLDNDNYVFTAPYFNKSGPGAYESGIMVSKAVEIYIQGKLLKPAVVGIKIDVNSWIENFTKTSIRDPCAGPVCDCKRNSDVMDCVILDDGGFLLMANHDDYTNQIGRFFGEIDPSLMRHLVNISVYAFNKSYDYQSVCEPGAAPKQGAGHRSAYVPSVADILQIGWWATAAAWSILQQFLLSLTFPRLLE
T1 sequence (P54289 957-1103 limits assumed): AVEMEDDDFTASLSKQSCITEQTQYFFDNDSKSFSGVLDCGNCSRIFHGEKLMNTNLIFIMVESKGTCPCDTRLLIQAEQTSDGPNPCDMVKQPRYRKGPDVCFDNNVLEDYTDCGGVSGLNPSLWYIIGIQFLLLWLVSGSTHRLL
T1 sequence (Q08289 whole entry): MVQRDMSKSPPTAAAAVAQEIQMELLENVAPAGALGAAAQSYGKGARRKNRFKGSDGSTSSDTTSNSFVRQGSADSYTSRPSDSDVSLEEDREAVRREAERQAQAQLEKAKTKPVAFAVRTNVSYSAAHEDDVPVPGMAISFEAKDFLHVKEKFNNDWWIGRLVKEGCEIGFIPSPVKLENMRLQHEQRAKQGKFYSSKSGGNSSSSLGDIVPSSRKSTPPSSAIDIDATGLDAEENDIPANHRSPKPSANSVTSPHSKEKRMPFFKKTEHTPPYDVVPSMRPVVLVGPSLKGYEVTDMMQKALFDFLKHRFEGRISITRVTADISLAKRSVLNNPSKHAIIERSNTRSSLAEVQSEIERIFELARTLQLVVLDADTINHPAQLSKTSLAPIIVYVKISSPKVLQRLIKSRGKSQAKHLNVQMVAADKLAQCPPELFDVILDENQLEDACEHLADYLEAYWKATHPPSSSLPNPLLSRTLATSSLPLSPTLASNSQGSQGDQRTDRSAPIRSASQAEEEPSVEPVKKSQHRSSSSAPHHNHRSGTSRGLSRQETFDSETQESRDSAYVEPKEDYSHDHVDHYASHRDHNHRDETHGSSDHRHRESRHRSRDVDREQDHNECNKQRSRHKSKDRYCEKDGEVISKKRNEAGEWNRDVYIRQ
T1 sequence (Q13936 whole entry): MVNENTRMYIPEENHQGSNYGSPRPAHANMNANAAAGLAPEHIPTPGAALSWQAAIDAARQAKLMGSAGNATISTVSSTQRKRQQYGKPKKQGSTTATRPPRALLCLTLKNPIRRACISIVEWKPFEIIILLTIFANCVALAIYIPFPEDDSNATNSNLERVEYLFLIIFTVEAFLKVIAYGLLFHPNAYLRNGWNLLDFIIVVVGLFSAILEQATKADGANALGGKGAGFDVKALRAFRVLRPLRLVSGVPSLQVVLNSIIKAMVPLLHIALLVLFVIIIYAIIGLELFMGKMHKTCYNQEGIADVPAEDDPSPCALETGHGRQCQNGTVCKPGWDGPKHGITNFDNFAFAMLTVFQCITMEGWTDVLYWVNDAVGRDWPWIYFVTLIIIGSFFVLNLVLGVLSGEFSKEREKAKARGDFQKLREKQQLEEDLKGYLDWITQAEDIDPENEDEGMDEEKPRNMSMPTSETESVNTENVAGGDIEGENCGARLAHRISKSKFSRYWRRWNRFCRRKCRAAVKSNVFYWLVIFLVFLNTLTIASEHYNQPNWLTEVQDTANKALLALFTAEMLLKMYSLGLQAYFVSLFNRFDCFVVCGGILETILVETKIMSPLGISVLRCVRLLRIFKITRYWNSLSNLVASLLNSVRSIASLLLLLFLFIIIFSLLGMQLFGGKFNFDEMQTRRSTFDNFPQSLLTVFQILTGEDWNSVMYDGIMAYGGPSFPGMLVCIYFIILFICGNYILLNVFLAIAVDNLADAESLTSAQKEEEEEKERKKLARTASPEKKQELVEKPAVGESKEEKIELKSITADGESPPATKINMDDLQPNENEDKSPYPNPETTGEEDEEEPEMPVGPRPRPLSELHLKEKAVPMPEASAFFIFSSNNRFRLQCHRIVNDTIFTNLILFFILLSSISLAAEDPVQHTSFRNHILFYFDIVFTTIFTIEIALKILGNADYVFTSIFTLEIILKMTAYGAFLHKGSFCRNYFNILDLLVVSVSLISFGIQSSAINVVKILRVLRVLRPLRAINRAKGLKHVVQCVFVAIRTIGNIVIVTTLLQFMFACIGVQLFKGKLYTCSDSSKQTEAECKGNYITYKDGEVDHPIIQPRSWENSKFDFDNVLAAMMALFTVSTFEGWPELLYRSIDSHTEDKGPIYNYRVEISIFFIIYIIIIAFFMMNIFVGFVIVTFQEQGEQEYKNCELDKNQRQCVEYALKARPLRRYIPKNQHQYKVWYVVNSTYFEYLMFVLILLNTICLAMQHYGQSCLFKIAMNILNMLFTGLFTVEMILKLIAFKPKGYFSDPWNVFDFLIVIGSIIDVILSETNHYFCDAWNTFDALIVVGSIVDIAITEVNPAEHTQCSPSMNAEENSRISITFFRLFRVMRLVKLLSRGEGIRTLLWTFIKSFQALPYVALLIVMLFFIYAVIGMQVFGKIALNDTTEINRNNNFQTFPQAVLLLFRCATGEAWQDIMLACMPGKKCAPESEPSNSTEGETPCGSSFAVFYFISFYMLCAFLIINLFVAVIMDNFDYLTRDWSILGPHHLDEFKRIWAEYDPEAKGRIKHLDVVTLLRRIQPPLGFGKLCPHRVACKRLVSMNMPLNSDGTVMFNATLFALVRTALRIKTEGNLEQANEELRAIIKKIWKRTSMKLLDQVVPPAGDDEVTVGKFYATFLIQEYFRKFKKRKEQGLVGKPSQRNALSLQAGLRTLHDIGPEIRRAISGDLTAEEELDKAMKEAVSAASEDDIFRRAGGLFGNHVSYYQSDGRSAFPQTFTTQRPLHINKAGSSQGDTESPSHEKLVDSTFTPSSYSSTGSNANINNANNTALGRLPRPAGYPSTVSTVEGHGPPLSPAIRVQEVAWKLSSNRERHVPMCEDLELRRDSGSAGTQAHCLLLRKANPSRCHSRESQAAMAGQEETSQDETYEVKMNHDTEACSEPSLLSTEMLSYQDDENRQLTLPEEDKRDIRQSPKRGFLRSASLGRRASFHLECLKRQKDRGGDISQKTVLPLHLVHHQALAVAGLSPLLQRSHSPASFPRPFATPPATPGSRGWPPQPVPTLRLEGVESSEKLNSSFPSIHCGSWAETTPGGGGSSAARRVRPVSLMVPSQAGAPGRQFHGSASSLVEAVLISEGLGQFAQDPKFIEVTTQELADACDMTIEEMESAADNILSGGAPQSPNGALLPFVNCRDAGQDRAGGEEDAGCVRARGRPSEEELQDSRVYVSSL
Sequence of L-type calcium channel alpha-1c/beta-2/alpha2delta-1 (Homo sapiens, UniProt P54289+Q08289+Q13936) (P54289 25-956 limits assumed): as the sequence (P54289 25-956 limits assumed) above
Sequence of L-type calcium channel alpha-1c/beta-2/alpha2delta-1 (Homo sapiens, UniProt P54289+Q08289+Q13936) (P54289 957-1103 limits assumed): as the sequence (P54289 957-1103 limits assumed) above
Sequence of L-type calcium channel alpha-1c/beta-2/alpha2delta-1 (Homo sapiens, UniProt P54289+Q08289+Q13936) (Q08289 whole entry): as the sequence (Q08289 whole entry) above
Sequence of L-type calcium channel alpha-1c/beta-2/alpha2delta-1 (Homo sapiens, UniProt P54289+Q08289+Q13936) (Q13936 whole entry): as the sequence (Q13936 whole entry) above

| Compound | viability at 5 µM [1] | viability at 10 µM [2] | viability at 20 µM [3] | viability at 40 µM [4] | viability at 80 µM [5] | viability at 100 µM [6] | Activity [11] | also measured |
| --- | --- | --- | --- | --- | --- | --- | --- | --- |
| CCCCCCCCC[C@H](C#CC#C[C@H](O)c1ccccc1)OC(=O)c1ccccc1 | 65.6% | 63.7% | 61.3% | 51.7% | 36.2% | 31.3% |  |  |
| CC(C)[Si](C#CC#C[C@H](O)c1cccc(F)c1)(C(C)C)C(C)C |  |  |  |  |  |  | 53 nmol/mL | viability at 5 µM [7]: 83%; viability at 10 µM [8]: 76%; Activity [9]: Active; Activity [10]: 132 U/L; Activity [12]: 124 U/mg |
| CC(C)[Si](C#CC#C[C@@H](O)C1CCCC1)(C(C)C)C(C)C |  |  |  |  |  |  |  | viability at 20 µM [13]: 66%; viability at 40 µM [14]: 65% |
| CCCCCCCCC[C@H](C#CC#C[Si](C(C)C)(C(C)C)C(C)C)OC(=O)c1ccccc1 | 50.4% | 47.9% | 47.5% | 46.4% | 46.4% | 43.9% |  |  |
| CCCCCCCCC[C@@H](O)C#CC#C[Si](C(C)C)(C(C)C)C(C)C | 49.4% | 47.8% | 46.2% | 43.5% | 39.5% | 37.6% |  |  |
| CC(C)[Si](C#CC#C[C@H](O)c1ccccc1)(C(C)C)C(C)C | 60.1% | 66.6% | 58% | 58.2% | 53% | 51.9% | 47 nmol/mL | viability at 5 µM [7]: 60%; viability at 10 µM [8]: 67%; Activity [10]: 132 U/L; Activity [12]: 124 U/mg; inhibition at 10 µM [15]: 7.7%; inhibition at 30 µM [16]: 38.6%; inhibition at 100 µM [17]: 79.7%; IC50 [18]: 41.3 µM; viability at 1 µM [19]: ≤ 96% |
| C#CC#C[C@H](O)c1ccccc1 | 47.8% | 52.4% | 55% | 49.9% | 47.5% | 43.5% |  |  |
| COc1cccc([C@@H](O)C#CC#C[Si](C(C)C)(C(C)C)C(C)C)c1 |  |  |  |  |  |  |  | viability at 20 µM [13]: 61%; viability at 40 µM [14]: 65% |
| C=C[C@@H](O)C#CC#CC/C=C\CCCCCCC |  |  |  |  |  |  | 68 nmol/mL | Survival [20]: 59%; Activity [21]: 211 U/L; Activity [22]: Active; inhibition at 10 µM [15]: 7.9%; inhibition at 30 µM [16]: 28.1%; inhibition at 100 µM [17]: 61.6%; IC50 [18]: 41.3 µM |
